The first experiment concerns the target T1, Squalene synthase (Rattus norvegicus, UniProt Q02769).
T1 sequence (Q02769 whole entry): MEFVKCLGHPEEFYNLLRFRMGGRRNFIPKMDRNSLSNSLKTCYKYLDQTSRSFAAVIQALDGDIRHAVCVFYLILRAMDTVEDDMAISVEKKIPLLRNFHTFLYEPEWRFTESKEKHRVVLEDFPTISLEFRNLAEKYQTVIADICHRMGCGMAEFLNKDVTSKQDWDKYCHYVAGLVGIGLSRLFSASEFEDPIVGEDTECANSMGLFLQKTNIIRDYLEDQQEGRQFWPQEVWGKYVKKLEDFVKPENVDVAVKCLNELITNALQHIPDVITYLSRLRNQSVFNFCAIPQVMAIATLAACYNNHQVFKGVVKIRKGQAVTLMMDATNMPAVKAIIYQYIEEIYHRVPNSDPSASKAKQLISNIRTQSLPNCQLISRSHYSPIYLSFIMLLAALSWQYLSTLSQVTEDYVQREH
In words: Compound was measured for the inhibition of rat microsomal squalene synthase enzyme.
With `C=CCc1cc(CCC(=O)OCC)ccc1C#CC1(O)CN2CCC1CC2` (centres undefined), the IC50 (in general, the concentration at which inhibition is half-maximal) was determined as 6 nM.

A further experiment addresses T2, Lanosterol synthase (Rattus norvegicus, UniProt P48450).
T2 sequence (P48450 whole entry): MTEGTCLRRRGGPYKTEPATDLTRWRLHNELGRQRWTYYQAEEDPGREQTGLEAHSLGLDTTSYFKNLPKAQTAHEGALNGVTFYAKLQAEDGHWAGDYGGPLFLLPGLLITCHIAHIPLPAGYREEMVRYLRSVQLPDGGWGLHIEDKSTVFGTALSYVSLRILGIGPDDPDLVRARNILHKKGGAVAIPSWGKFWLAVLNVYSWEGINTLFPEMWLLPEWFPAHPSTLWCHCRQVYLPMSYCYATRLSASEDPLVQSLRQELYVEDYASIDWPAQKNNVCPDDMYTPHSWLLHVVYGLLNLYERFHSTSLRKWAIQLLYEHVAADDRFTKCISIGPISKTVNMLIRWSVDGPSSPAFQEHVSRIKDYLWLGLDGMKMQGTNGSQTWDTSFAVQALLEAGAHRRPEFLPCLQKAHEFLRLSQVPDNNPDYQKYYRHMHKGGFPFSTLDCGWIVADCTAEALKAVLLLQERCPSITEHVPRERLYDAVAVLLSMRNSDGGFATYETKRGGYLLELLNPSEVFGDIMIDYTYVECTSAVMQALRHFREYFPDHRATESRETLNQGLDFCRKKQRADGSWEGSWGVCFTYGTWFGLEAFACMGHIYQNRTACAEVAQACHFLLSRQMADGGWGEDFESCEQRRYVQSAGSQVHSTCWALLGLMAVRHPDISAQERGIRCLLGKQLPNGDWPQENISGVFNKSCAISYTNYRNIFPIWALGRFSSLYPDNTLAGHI
The experiment in a line: Inhibition of compound was measured on rat microsomal Oxidosqualene-lanosterol cyclase. The gist of the method: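 Rat liver microsomes diluted in 50 mM phosphate buffer pH 7.4 with tween; compounds from DMSO stocks (10^-4 M, serial tenfold dilutions) preincubated with microsomes 10 min at 37 °C, then cold plus radiolabelled oxidosqualene added, 1 h incubation. Stopped with ethanolic KOH, heated 80 °C 2 h, hexane-extracted; inhibition from radiolabelled product.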
`C=CCc1cc(CCC(=O)OCC)ccc1C#CC1(O)CN2CCC1CC2` (centres undefined) returned an IC50 of more than 100 nM.
In the case of `OC1(c2ccc(-c3ccccc3)cc2)CN2CCC1CC2` (centres undefined), the IC50 was more than 100 nM.

The next experiment deals with T3, Lanosterol synthase (Rattus norvegicus) (UniProt P48450).
T3 sequence (whole entry): T2 sequence (P48450 whole entry)
The experiment in a line: The in vivo assay of compound for inhibition of cholesterol biosynthesis was measured on Oxidosqualene-lanosterol cyclase of rat at 5 mg/kg. Also on record: dose 5 mg/kg. It is filed as functional, organism-based. In a few lines: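 Female rats (130 ± 20 g) on reverse lighting dosed orally in DMSO/HPMC; tritiated mevalonate (2.5 μCi) given 1 h later, rats killed after another 1 h. Liver extracts run on HPLC with radiodetection; peaks assigned against standard sterol intermediates' retention times; cholesterol synthesis inhibition from peak area, plus intermediate selectivity profile.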
For `O=C(/C=C1\CN2CCC1CC2)c1ccc(C(=O)c2ccc(Br)cc2)cc1`, the inhibition (as a rule, the change of the read-out against control, counted positive when it falls) was found to be 84%.
For `O=C(c1ccc(Cl)cc1)c1ccc(OC2CN3CCC2CC3)cc1` (centres undefined), the inhibition amounted to 92%.

For the next experiment, the target named is T3, Lanosterol synthase (Rattus norvegicus). The experiment in a line: The in vivo assay of compound for inhibition of cholesterol biosynthesis was measured on Oxidosqualene-lanosterol cyclase of rat at 5 mg/kg.
`OC1(C#Cc2ccc(Oc3ccc(Br)cc3)cc2)CN2CCC1CC2` (centres undefined) came in with an inhibition of 55%.
`O=C(c1ccc(Br)cc1)c1ccc(C#CC2(O)CN3CCC2CC3)cc1` (centres undefined) yielded an inhibition of 59%.
For the compound `Brc1ccc(SC2CN3CCC2CC3)cc1` (centres undefined), the inhibition was 47%.
Compound `O=C(c1ccc(C(F)(F)F)cc1)N1CCC(=Cc2ccc(C3=NCCO3)cc2)CC1` registered an inhibition of 98%.
`[O-][S+](c1ccc(Br)cc1)c1ccc(C#CC2(O)CN3CCC2CC3)cc1` (centres undefined): the inhibition stood at 83%.
The compound `Brc1cccc(SC2CN3CCC2CC3)c1` (centres undefined) showed an inhibition of less than 5%.
In turn, `Brc1ccccc1SC1CN2CCC1CC2` (centres undefined) came in with an inhibition of less than 5%.
Regarding `O=S(=O)(c1ccc(Br)cc1)c1ccc(C#CC2(O)CN3CCC2CC3)cc1` (centres undefined), the inhibition amounted to 94%.
As for `OC1(C#Cc2ccc(Sc3ccc(Br)cc3)cc2)CN2CCC1CC2` (centres undefined), the inhibition was 79%.

(Values after ChEMBL document CHEMBL1132628, “Quinuclidine inhibitors of 2,3-oxidosqualene cyclase-lanosterol synthase: optimization from lipid profiles” (J Med Chem, 1999).)
